Consider 24 compounds from ChEMBL document CHEMBL1165910, “Synthesis and biological evaluation of new [1,2,4]triazino[5,6-b]indol-3-ylthio-1,3,5-triazines and [1,2,4]triazino[5,6-b]indol-3-ylthio-pyrimidines against Leishmania donovani” (Eur J Med Chem, 2010).

In brackets after ≈: the same amount, converted by molar mass. Activity calls are given as the source filed them. The calls are words filed in the database; no cut-off is given here.

Data set [1] in a line: Cytotoxicity against mouse J774A1 cells after 72 hrs by MTT assay. The class given is cell-based, J774.A1. Put shortly:
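J774A.1 cells were grown in RPMI with 10% foetal calf serum and 40 µg/mL gentamycin. Exponentially growing cells (1 × 10^4/well) received compound dilutions, made from DMSO stock in complete medium, for 72 h at 37 °C in humidified CO2/air. MTT (5 mg/mL in PBS) was added for 2 h, supernatant removed and formazan dissolved in DMSO. A544 was read, and CC50 (50% viability reduction versus medium-only cells) was estimated by template.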

Data set [2] deals with Leishmania donovani. In words: Antileishmanial activity against Leishmania donovani MHOM/IN/Dd8 promastigote carrying firefly luciferase gene infected in mouse J774A1 cells assessed as relative luminescence unit at 40 ug/mL after 72 hrs. The data set is classed as functional. Conditions: for inhibition at 40 µg/mL: MHOM/IN/Dd8, J774.A1, 72 h; for inhibition: J774.A1.
Data set [3] can be described thus: (§1) Selectivity index, ratio of CC50 for mouse J774A1 cells to IC50 for IC50 Leishmania donovani MHOM/IN/Dd8. The data set is classed as functional, J774.A1.
In data set [4] the test system is Leishmania donovani. In words: Antileishmanial activity against Leishmania donovani (MHOM/IN/Dd8) amastigote infected in mouse J774 cells assessed as after 72 hrs by luminometry. The class given is functional, organism-based. The following applies: for IC50: MHOM/IN/Dd8, J774, 72 h. The procedure, abridged: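 J774 macrophages were seeded at 1.5 × 10^4 cells/well in RPMI-1640 with 10% foetal calf serum at 37 °C under CO2. After 24 h, medium was replaced with medium containing luciferase-transfected stationary-phase promastigotes (2.25 × 10^5/well). Test material at 0.25–10 in complete medium was then added for 72 h at 37 °C. Wells were given PBS plus Steady-Glo and read by luminometer; inhibition was calculated against untreated infected controls.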

Data set [5] deals with Leishmania donovani. In words: Antileishmanial activity against Leishmania donovani MHOM/IN/Dd8 promastigote carrying firefly luciferase gene infected in mouse J774A1 cells assessed as relative luminescence unit at 0.5 ug/mL after 72 hrs. The class given is functional. The following applies: MHOM/IN/Dd8, J774.A1, 72 h.
For data set [6], the system named is Leishmania donovani. In words: Antileishmanial activity against Leishmania donovani (MHOM/IN/Dd8) amastigote infected in mouse J774 cells assessed as after 72 hrs by luminometry at 40 ug/ml. The class given is functional, organism-based.
The subject of data set [7] is J774.A1. Described as §1. The class given is functional.
For data set [8], the system named is Leishmania donovani. Briefly: Antileishmanial activity against Leishmania donovani MHOM/IN/Dd8 promastigote carrying firefly luciferase gene infected in mouse J774A1 cells assessed as relative luminescence unit at 940 ug/mL after 72 hrs. The data set is classed as functional, organism-based. Conditions: J774.A1.

For the compound `CC(C)Nc1nc(NC(C)C)nc(Sc2nnc3c4ccccc4n(C)c3n2)n1`, the cytotoxic concentration (CC50) at 72 h in data set [1] is 64.5 µM. In addition, the inhibition at 40 µg/mL in data set [2] worked out at 99.3%. Also, the “Ratio CC50/IC50” value in data set [3] worked out at 3.71. For the same compound, the MIC in data set [4] (MHOM/IN/Dd8, 72 h) is 90.5 µM (≈ 37.1 µg/mL). In data set [4], the IC50 was found to be 17.4 µM.
With `N=C(N)c1ccc(OCCCCCOc2ccc(C(=N)N)cc2)cc1` [PENTAMIDINE], the inhibition at 0.5 µg/mL in data set [5] worked out at 85%. The compound also yielded a CC50 at 72 h in data set [1] of 52.8 µM. The MIC in data set [4] (MHOM/IN/Dd8, 72 h) is greater than 169 µM. Moreover, in data set [4], the IC50 is 20.4 µM.
Regarding `CN1CCN(c2nc(Sc3nnc4c5ccccc5n(C)c4n3)nc(N3CCN(C)CC3)n2)CC1`, in data set [2], the inhibition result was “inactive”.
Regarding `Cc1cc(Sc2nnc3c4ccccc4n(C)c3n2)nc(NCCCN2CCOCC2)n1`, in data set [6], the result was inactive. In data set [2], the inhibition at 40 µg/mL was determined as 95.1%. In data set [7], the “Ratio CC50/IC50” value was “inactive”.
With `CN(C)CCNc1nc(NCCN(C)C)nc(Sc2nnc3c4ccccc4n(C)c3n2)n1`, in data set [2], the inhibition at 40 µg/mL is 68.5%.
In the case of `Cn1c2ccccc2c2nnc(Sc3nc(NCCN4CCOCC4)nc(NCCN4CCOCC4)n3)nc21`, the outcome in data set [6] was inactive. The inhibition at 40 µg/mL in data set [2] was 77.1%. For the same compound, the “Ratio CC50/IC50” value in data set [7] was “inactive”.
The compound `CCCCNc1nc(C)cc(Sc2nnc3c4ccccc4n(C)c3n2)n1` yielded a CC50 at 72 h in data set [1] of 88.4 µM. Moreover, the inhibition at 40 µg/mL in data set [2] was 99.7%. In addition, the “Ratio CC50/IC50” value in data set [3] is on record as 4.82. In addition, the MIC in data set [4] (MHOM/IN/Dd8, 72 h) turned out to be 110 µM (≈ 41.8 µg/mL). For the same compound, the IC50 in data set [4] stood at 18.3 µM.
For `CCCCNc1nc(NCCCC)nc(Sc2nnc3c4ccccc4n(C)c3n2)n1`, the CC50 at 72 h in data set [1] came to 17.1 µM. Besides, in data set [6], the outcome was inactive. Besides, in data set [2], the inhibition at 40 µg/mL was 93.2%. Besides, the “Ratio CC50/IC50” value in data set [7] is “inactive”.
On to `Cn1c2ccccc2c2nnc(Sc3nc(NCCCN4CCOCC4)nc(NCCCN4CCOCC4)n3)nc21`, for which, in data set [2], the inhibition entry is “inactive”.
Take `Cn1c2ccccc2c2nnc(Sc3nc(N4CCOCC4)nc(N4CCOCC4)n3)nc21`: the inhibition at 40 µg/mL in data set [2] stood at 43.1%.
In the case of `Cc1cc(Sc2nnc3c4ccccc4n(C)c3n2)nc(N2CCOCC2)n1`, in data set [2], the inhibition entry is “inactive”.
Compound `CCN1CCN(c2nc(Sc3nnc4c5ccccc5n(C)c4n3)nc(N3CCN(CC)CC3)n2)CC1` registered a CC50 at 72 h in data set [1] of 93.2 µM. Moreover, the inhibition at 40 µg/mL in data set [2] was found to be 100%. The “Ratio CC50/IC50” value in data set [3] came to 6. Besides, the MIC in data set [4] (MHOM/IN/Dd8, 72 h) came out at 26.6 µM (≈ 13.8 µg/mL). The IC50 in data set [4] was determined as 15.5 µM.
Regarding `CCN(CC)CCNc1nc(C)cc(Sc2nnc3c4ccccc4n(C)c3n2)n1`, the result in data set [6] was inactive. Besides, the inhibition at 40 µg/mL in data set [2] was 99.9%. The “Ratio CC50/IC50” value in data set [7] is “inactive”.
In data set [1], `Cc1cc(Sc2nnc3c4ccccc4n(C)c3n2)nc(N2CCCCC2)n1` showed a CC50 at 72 h of 173 µM. For the same compound, the inhibition at 40 µg/mL in data set [2] is 99.3%. Moreover, the “Ratio CC50/IC50” value in data set [3] stood at 6.74. In data set [4] (MHOM/IN/Dd8, 72 h), the minimal inhibitory concentration (MIC) amounted to 139 µM (≈ 54.3 µg/mL). In data set [4], the IC50 turned out to be 25.7 µM.
On the same counts, the results for `CCN1CCN(c2nc(C)cc(Sc3nnc4c5ccccc5n(C)c4n3)n2)CC1` are 28.1 µM, 100%, 1.06, 90.8 µM (≈ 38.2 µg/mL) and 26.3 µM.
On the same counts, the results for `Cc1cc(Sc2nnc3c4ccccc4n(C)c3n2)nc(NC(C)C)n1` are 109 µM, 99.2%, 3.66, 93.8 µM (≈ 34.3 µg/mL) and 29.6 µM.
The corresponding values for `Cn1c2ccccc2c2nnc(Sc3nc(N4CCCCC4)nc(N4CCCCC4)n3)nc21` are 227 µM, 75.6%, 56.61, 20.5 µM (≈ 9.48 µg/mL) and 4.01 µM.
As for `Cn1c2ccccc2c2nnc(Sc3nc(NC(C)(C)C)nc(NC(C)(C)C)n3)nc21`, the outcome in data set [6] was inactive. In data set [2], the inhibition at 40 µg/mL turned out to be 97.4%. For the same compound, in data set [7], the “Ratio CC50/IC50” value is “inactive”.
Turning to `Cc1cc(Sc2nnc3c4ccccc4n(C)c3n2)nc(NCCN(C)C)n1`, the result in data set [6] was inactive. The inhibition at 40 µg/mL in data set [2] came out at 100%. Besides, the “Ratio CC50/IC50” value in data set [7] was “inactive”.
Turning to “D-Gluconic acid,2,4:2',4'-O-[oxybis-(oxidostibylidyne)]bis-,trisodium salt, nonahydrate”, the Ratio CC50/IC50 in data set [7] is 5.53. Also, the inhibition in data set [8] was determined as 40%. For the same compound, in data set [4], the MIC was 164 µM.
Compound `Cc1cc(Sc2nnc3c4ccccc4n(C)c3n2)nc(N2CCN(C)CC2)n1` showed a CC50 at 72 h in data set [1] of 29.2 µM. Also, the inhibition at 40 µg/mL in data set [2] worked out at 99.9%. Further, in data set [3], the “Ratio CC50/IC50” value is on record as 0.5. Besides, the MIC in data set [4] (MHOM/IN/Dd8, 72 h) was 68.7 µM (≈ 27.9 µg/mL). In addition, the IC50 in data set [4] was 57.8 µM.
Turning to `Cc1cc(Sc2nnc3c4ccccc4n(C)c3n2)nc(NCCN2CCOCC2)n1`, in data set [2], the inhibition at 40 µg/mL is 51.1%.
Still for that read-out and setting: as for `Cc1cc(Sc2nnc3c4ccccc4n(C)c3n2)nc(NC(C)(C)C)n1`, the figure is 66.7%.
As to `CCN(CC)CCNc1nc(NCCN(CC)CC)nc(Sc2nnc3c4ccccc4n(C)c3n2)n1`, in data set [2], the inhibition at 40 µg/mL turned out to be 49.3%.
